From ChEMBL document CHEMBL1128230, “5'-[4-(Pivaloyloxy)-1,3,2-dioxaphosphorinan-2-yl]-2'-deoxy-5-fluorouridine: a membrane-permeating prodrug of 5-fluoro-2'-deoxyuridylic acid (FdUMP)” (J Med Chem, 1995)

Legend:
CHO-FU = assay: Growth inhibitory activity against CHO/FU cells in culture.; type: functional, cell-based; conditions: Cricetulus griseus
In short: (§1)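 CHO cells and FU-resistant CHO subline plated at about 200 cells per 35-mm dish and cloned with drug at 0, 0.5, 1.5, 5, 10, 50 and 100 µM for 7 days at 37 °C in humidified CO2. Clones fixed in 10% formaldehyde and stained with 0.1% crystal violet. Minimum inhibitory concentration is the lowest concentration giving colonies of fewer than 50 cells.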

CHO = assay: Growth inhibitory activity against CHO cells in culture.; type: functional, cell-based; conditions: Cricetulus griseus; in short: as §1
Mus musculus [1] = assay: Median survival time of […] implanted intraperitoneally with P-388 leukemia resistant cells at a dose of 150 mg/kg.; type: functional; conditions: route intraperitoneal
Mus musculus [2] = assay: Average percentage weight change on day 5 in mice implanted intraperitoneally with P-388 leukemia sensitive cells at a dose of 67 mg/kg.; type: functional; conditions: route intraperitoneal
In short: (§2)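 Male BDF1 mice, six per group, average weight 22 g; 1 × 10^6 P-388 cells (FU-sensitive P-388/0 or FU-resistant P-388/FU) inoculated ip on day 0. Dosing ip daily for 5 consecutive days starting 24 h after implantation. Saline vehicle for FU and FUdR; Emulphor 620 formulation for the prodrug. Followed until death. % ILS = (T/C − 1) × 100 from median survival versus saline-treated controls.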

Mus musculus [3] = assay: Median survival time of 15 mice implanted intraperitoneally with P-388 leukemia sensitive cells at a dose of 67 mg/kg.; type: functional; conditions: route intraperitoneal
Mus musculus [4] = assay: Median survival time of […] implanted intraperitoneally with P-388 leukemia sensitive cells at a dose of 100 mg/kg.; type: functional; conditions: route intraperitoneal
Mus musculus [5] = assay: Percentage increase in life span of treated mice implanted intraperitoneally with P-388 leukemia sensitive cells compared with controls at a dose of 150 mg/kg.; type: functional; conditions: P388, ip, route intraperitoneal
In short: (§3)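 Male BDF1 mice (six per group, average 22 g) inoculated ip with 1 × 10^6 P-388 cells, wild-type or FU-resistant subline, on day 0. Drugs given ip daily for 5 consecutive days starting 24 h after implantation, in 0.9% saline or Emulphor 620 vehicle; followed until death. Median survival of treated (T) vs saline controls (C); % ILS = (T/C − 1) × 100; body weight change recorded.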

Mus musculus [6] = assay: Percentage increase in life span of treated mice implanted intraperitoneally with P-388 leukemia sensitive cells compared with controls at a dose of 67 mg/kg.; type: functional; conditions: P388, ip, route intraperitoneal; in short: as §3
Mus musculus [7] = assay: Percentage increase in life span of treated mice implanted intraperitoneally with P-388 leukemia resistant cells compared with controls at a dose of 67 mg/kg.; type: functional; conditions: P388, ip, route intraperitoneal; in short: as §3
Mus musculus [8] = assay: Average percentage weight change on day 5 in mice implanted intraperitoneally with P-388 leukemia resistant cells at a dose of 100 mg/kg.; type: functional; conditions: route intraperitoneal; in short: as §2
Mus musculus [9] = assay: Percentage increase in life span of treated mice implanted intraperitoneally with P-388 leukemia sensitive cells compared with controls at a dose of 100 mg/kg.; type: functional; conditions: P388, ip, route intraperitoneal; in short: as §3
Mus musculus [10] = assay: Median survival time of […] implanted intraperitoneally with P-388 leukemia resistant cells at a dose of 67 mg/kg.; type: functional; conditions: route intraperitoneal
Mus musculus [11] = assay: Percentage increase in life span of treated mice implanted intraperitoneally with P-388 leukemia resistant cells compared with controls at a dose of 100 mg/kg.; type: functional; conditions: P388, ip, route intraperitoneal; in short: as §3
Mus musculus [12] = assay: Average percentage weight change on day 5 in mice implanted intraperitoneally with P-388 leukemia resistant cells at a dose of 67 mg/kg.; type: functional; conditions: route intraperitoneal; in short: as §2
Mus musculus [13] = assay: Median survival time of 15 mice implanted intraperitoneally with P-388 leukemia sensitive cells at a dose of 150 mg/kg.; type: functional; conditions: route intraperitoneal
Mus musculus [14] = assay: Average percentage weight change on day 5 in mice implanted intraperitoneally with P-388 leukemia resistant cells at a dose of 150 mg/kg.; type: functional; conditions: route intraperitoneal; in short: as §2
Mus musculus [15] = assay: Average percentage weight change on day 5 in mice implanted intraperitoneally with P-388 leukemia sensitive cells at a dose of 150 mg/kg.; type: functional; conditions: route intraperitoneal; in short: as §2
Mus musculus [16] = assay: Percentage increase in life span of treated mice implanted intraperitoneally with P-388 leukemia resistant cells compared with controls at a dose of 150 mg/kg.; type: functional; conditions: P388, ip, route intraperitoneal; in short: as §3
Mus musculus [17] = assay: Median survival time of […] implanted intraperitoneally with P-388 leukemia resistant cells at a dose of 100 mg/kg.; type: functional; conditions: route intraperitoneal
Mus musculus [18] = assay: Average percentage weight change on day 5 in mice implanted intraperitoneally with P-388 leukemia sensitive cells at a dose of 100 mg/kg at a dose of 100 mg/kg.; type: functional; in short: as §2
Mus musculus [19] = assay: Percentage increase in life span of treated mice implanted intraperitoneally with P-388 leukemia resistant cells compared with controls at a dose of 20 mg/kg.; type: functional; conditions: P388, ip, route intraperitoneal; in short: as §3
Mus musculus [20] = assay: Median survival time of 15 mice implanted intraperitoneally with P-388 leukemia sensitive cells at a dose of 20 mg/kg.; type: functional; conditions: route intraperitoneal
Mus musculus [21] = assay: Median survival time of 15 mice implanted intraperitoneally with P-388 leukemia resistant cells at a dose of 40 mg/kg.; type: functional; conditions: route intraperitoneal
Mus musculus [22] = assay: Median survival time of 15 mice implanted intraperitoneally with P-388 leukemia sensitive cells at a dose of 30 mg/kg.; type: functional; conditions: route intraperitoneal; in short: as §3
Mus musculus [23] = assay: Percentage increase in life span of treated mice implanted intraperitoneally with P-388 leukemia resistant cells compared with controls at a dose of 40 mg/kg.; type: functional; conditions: P388, ip, route intraperitoneal; in short: as §3
Mus musculus [24] = assay: Median survival time of 15 mice implanted intraperitoneally with P-388 leukemia resistant cells at a dose of 30 mg/kg.; type: functional; conditions: route intraperitoneal
Mus musculus [25] = assay: Percentage increase in life span of treated mice implanted intraperitoneally with P-388 leukemia sensitive cells compared with controls at a dose of 30 mg/kg.; type: functional; conditions: P388, ip, route intraperitoneal; in short: as §3
Mus musculus [26] = assay: Average percentage weight change on day 5 in mice implanted intraperitoneally with P-388 leukemia resistant cells at a dose of 30 mg/kg.; type: functional; conditions: route intraperitoneal; in short: as §3
Mus musculus [27] = assay: Average percentage weight change on day 5 in mice implanted intraperitoneally with P-388 leukemia resistant cells at a dose of 20 mg/kg.; type: functional; conditions: route intraperitoneal; in short: as §3
Mus musculus [28] = assay: Percentage increase in life span of treated mice implanted intraperitoneally with P-388 leukemia resistant cells compared with controls at a dose of 30 mg/kg.; type: functional; conditions: P388, ip, route intraperitoneal; in short: as §3
Mus musculus [29] = assay: Average percentage weight change on day 5 in mice implanted intraperitoneally with P-388 leukemia sensitive cells at a dose of 20 mg/kg.; type: functional; conditions: route intraperitoneal; in short: as §3
Mus musculus [30] = assay: Median survival time of 15 mice implanted intraperitoneally with P-388 leukemia resistant cells at a dose of 20 mg/kg.; type: functional; conditions: route intraperitoneal
Mus musculus [31] = assay: Average percentage weight change on day 5 in mice implanted intraperitoneally with P-388 leukemia resistant cells at a dose of 40 mg/kg.; type: functional; conditions: route intraperitoneal; in short: as §3
Mus musculus [32] = assay: Average percentage weight change on day 5 in mice implanted intraperitoneally with P-388 leukemia sensitive cells at a dose of 30 mg/kg.; type: functional; conditions: route intraperitoneal; in short: as §3
Mus musculus [33] = assay: Percentage increase in life span of treated mice implanted intraperitoneally with P-388 leukemia sensitive cells compared with controls at a dose of 20 mg/kg.; type: functional; conditions: P388, ip, route intraperitoneal; in short: as §3
Mus musculus [34] = assay: Average percentage weight change on day 5 in mice implanted intraperitoneally with P-388 leukemia resistant cells for a dose of 100 mg/kg.; type: functional; conditions: route intraperitoneal; in short: as §2
Mus musculus [35] = assay: Median survival time of […] implanted intraperitoneally with P-388 leukemia resistant cells for a dose of 100 mg/kg.; type: functional; conditions: route intraperitoneal
Mus musculus [36] = assay: Median survival time of […] implanted intraperitoneally with P-388 leukemia sensitive cells for a dose of 100 mg/kg.; type: functional; conditions: route intraperitoneal
Mus musculus [37] = assay: Average percentage weight change on day 5 in mice implanted intraperitoneally with P-388 leukemia sensitive cells for a dose of 100 mg/kg.; type: functional; conditions: route intraperitoneal; in short: as §2
Mus musculus [38] = assay: Percentage increase in life span of treated mice implanted intraperitoneally with P-388 leukemia resistant cells compared with controls for a dose of 100 mg/kg.; type: functional; conditions: P388, ip, route intraperitoneal; in short: as §3
Mus musculus [39] = assay: Percentage increase in life span of treated mice implanted intraperitoneally with P-388 leukemia sensitive cells compared with controls for a dose of 100 mg/kg.; type: functional; conditions: P388, ip, route intraperitoneal
In short: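 Male BDF1 mice (six per group, about 22 g) inoculated ip with 1 × 10^6 P-388/0 leukemia cells on day 0. Drugs given ip daily for 5 consecutive days starting 24 h after implantation, in 0.9% saline or Emulphor 620 vehicle. Animals followed until death. %ILS = (T/C − 1) × 100 from median survival of treated versus saline-treated controls.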

Question: With `C=CC=O` [ACROLEIN] as the compound, how does the IC50 (CHO-FU) read?
Answer: Its IC50 is 50 µM.

Question: And the IC50 (CHO)?
Answer: The IC50 was 50 µM.

Question: With `O=c1[nH]c(=O)n([C@H]2C[C@H](O)[C@@H](CO)O2)cc1F` [FLOXURIDINE] as the compound, how does the MST (Mus musculus [1]) read?
Answer: The MST was 13 days.

Question: What about the Weight change (Mus musculus [2]) of the same compound?
Answer: Its Weight change is -2%.

Question: And the MST (Mus musculus [3])?
Answer: The MST was 16 days.

Question: What about the MST (Mus musculus [4]) of the same compound?
Answer: Its MST is 19 days.

Question: What about the ILS at 150 mg/kg (Mus musculus [5]) of the same compound?
Answer: Its ILS at 150 mg/kg is 82%.

Question: And the ILS at 67 mg/kg (Mus musculus [6])?
Answer: The ILS at 67 mg/kg was 45%.

Question: What about the ILS at 67 mg/kg (Mus musculus [7]) of the same compound?
Answer: Its ILS at 67 mg/kg is 9%.

Question: What about the Weight change (Mus musculus [8]) of the same compound?
Answer: Its Weight change is -10%.

Question: And the ILS at 100 mg/kg (Mus musculus [9])?
Answer: Its ILS at 100 mg/kg is 73%.

Question: What about the MST (Mus musculus [10]) of the same compound?
Answer: The MST was 12 days.

Question: What about the ILS at 100 mg/kg (Mus musculus [11]) of the same compound?
Answer: Its ILS at 100 mg/kg is 18%.

Question: What about the Weight change (Mus musculus [12]) of the same compound?
Answer: Its Weight change is -6%.

Question: What about the MST (Mus musculus [13]) of the same compound?
Answer: Its MST is 20 days.

Question: And the Weight change (Mus musculus [14])?
Answer: Its Weight change is -10%.

Question: What about the Weight change (Mus musculus [15]) of the same compound?
Answer: Its Weight change is -5%.

Question: And the ILS at 150 mg/kg (Mus musculus [16])?
Answer: The ILS at 150 mg/kg was 18%.

Question: And the MST (Mus musculus [17])?
Answer: Its MST is 13 days.

Question: What about the Weight change (Mus musculus [18]) of the same compound?
Answer: The Weight change was -4%.

Question: Which results are given for `O=c1[nH]cc(F)c(=O)[nH]1` [FLUOROURACIL]?
Answer: ILS at 20 mg/kg (Mus musculus [19]): -9%; MST (Mus musculus [20]): 16 days; MST (Mus musculus [21]): 9 days; MST (Mus musculus [22]): 17 days; ILS at 40 mg/kg (Mus musculus [23]): -18%; MST (Mus musculus [24]): 9 days; ILS at 30 mg/kg (Mus musculus [25]): 55%; Weight change (Mus musculus [26]): -15%; Weight change (Mus musculus [27]): -6%; IC50 (CHO-FU): 100 µM; ILS at 30 mg/kg (Mus musculus [28]): -18%; Weight change (Mus musculus [29]): -5%; MST (Mus musculus [30]): 10 days; Weight change (Mus musculus [31]): -18%; IC50 (CHO): 5 µM; Weight change (Mus musculus [32]): -15%; ILS at 20 mg/kg (Mus musculus [33]): 45%

Question: What does the source list for `O=S(=O)([O-])CCS.[Na+]` [MESNA]?
Answer: Weight change (Mus musculus [34]): 12%; MST (Mus musculus [35]): 11 days; MST (Mus musculus [36]): 11 days; Weight change (Mus musculus [37]): 10%; ILS at 100 mg/kg (Mus musculus [38]): 0%; ILS at 100 mg/kg (Mus musculus [39]): 0%
